# Results: article PMC3992999 (Journal of chromatography. B, Analytical technologies in …, 2011)
# What was measured:
# effects of cocaine = conditions: cited from earlier work
# [1] = stability of CM156 in rat plasma QC samples under various storage conditions; format: in vitro ADME; conditions: for stability in rat plasma: 10, 400 and 3000 ng/mL
# How it was run: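 Blank rat plasma was spiked to QC levels of 10, 400 and 3000 ng/mL, six replicates each. Conditions were three freeze–thaw cycles (−20 °C 24 h, thaw at room temperature, refreeze 12–24 h), room temperature for 12 h, −20 °C for 1 month, and autosampler reinjection after 24 h at 25 °C. Samples were chloroform-extracted with aripiprazole internal standard, analysed by UPLC/MS, and compared with fresh QCs.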
# sigma-2 receptors = conditions: sigma-1 and sigma-2 in the nanomolar and subnanomolar range; cited from earlier work
# [2] = system: cocaine induced behaviors; conditions: cited from earlier work
# sigma-1 receptors = conditions: sigma-1 and sigma-2 in the nanomolar and subnanomolar range; cited from earlier work
# [3] = pilot intravenous pharmacokinetic study in rats; format: in vivo; conditions: male, Sprague-Dawley, rat, plasma, 5 mg/kg
# How it was run: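 Six male Sprague-Dawley rats (180–200 g) with right jugular vein cannulas, fasted 12 h before and 4 h after dosing. Single 5 mg/kg i.v. bolus in saline (0.2 µm filtered) via cannula, flushed with heparinized saline. Plasma from centrifuged blood (10,000 × g, 20 min, 4 °C) held at −20 °C. Chloroform extraction with aripiprazole internal standard. HILIC UPLC/MS in SIR mode (m/z 390; IS 448). Mean ± SD, n = 6.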
# [4] = stability of stock solutions; format: physicochemical
# sigma receptors = conditions: cited from earlier work
# [5] = rat plasma, long term for 30 days (−20 °C), spiked 10 ng/mL
# [6] = rat plasma, long term for 30 days (−20 °C), spiked 400 ng/mL
# [7] = rat plasma, short term for 12 h (25 °C), spiked 10 ng/mL
# [8] = rat plasma, short term for 12 h (25 °C), spiked 400 ng/mL
# [9] = rat plasma, three freeze thaw cycles, spiked 400 ng/mL
# [10] = rat plasma, three freeze thaw cycles, spiked 3000 ng/mL
# [11] = reconstituted samples, auto sampler for 24 h (25 °C), spiked 10 ng/mL
# [12] = reconstituted samples, auto sampler for 24 h (25 °C), spiked 400 ng/mL
# [13] = reconstituted samples, auto sampler for 24 h (25 °C), spiked 3000 ng/mL
smiles,measurement,setting,value
CN(CCc1ccc(Cl)c(Cl)c1)CCN1CCCC1 [BD 1008],convulsions of cocaine,effects of cocaine,attenuation
same,locomotor stimulant effects of cocaine,effects of cocaine,blockade
same,rewarding effects of cocaine,effects of cocaine,attenuation
"S=c1sc2ccccc2n1CCCCN1CCN(C2CCCCC2)CC1 [CM156, 3-(4-(4-cyclohexylpiperazin-1-yl)butyl)benzo[d]thiazole-2(3H)-thione]",stability in rat plasma,[1]; during three freeze/thaw cycles,stable
same,Measured concentration,[1]; [5],11.2 ± 0.9 ng/mL
same,RE (relative error),[1]; [5],12.8%
same,Measured concentration,[1]; [6],394.8 ± 17.8 ng/mL
same,RE (relative error),[1]; [6],−1.3%
same,Measured concentration,"[1]; rat plasma, long term for 30 days (−20 °C), spiked 3000 ng/mL",2879.4 ± 243.1 ng/mL
same,Measured concentration,[1]; [7],8.6 ± 0.7 ng/mL
same,RE (relative error),[1]; [7],−12.3%
same,Measured concentration,[1]; [8],403.6 ± 9.2 ng/mL
same,RE (relative error),[1]; [8],2.3%
same,Measured concentration,"[1]; rat plasma, short term for 12 h (25 °C), spiked 3000 ng/mL",2879.4 ± 145.2 ng/mL
same,Measured concentration,"[1]; rat plasma, three freeze thaw cycles, spiked 10 ng/mL",9.2 ± 1.1 ng/mL
same,Measured concentration,[1]; [9],406.4 ± 8.8 ng/mL
same,RE (relative error),[1]; [9],1.6%
same,Measured concentration,[1]; [10],2879.4 ± 209.8 ng/mL
same,RE (relative error),[1]; [10],−4.0%
same,Measured concentration,[1]; [11],10.0 ± 0.2 ng/mL
same,RE (relative error),[1]; [11],2.2%
same,Measured concentration,[1]; [12],404.4 ± 4.7 ng/mL
same,RE (relative error),[1]; [12],1.1%
same,Measured concentration,[1]; [13],2901.1 ± 59.2 ng/mL
same,RE (relative error),[1]; [13],−3.3%
same,stability in rat plasma,[1]; stored at room temperature for 12 h,stable
same,stability in rat plasma,[1]; stored at −20 °C for 1 month,stable
same,stability in reconstituted samples,[1]; stored for 24 h in the autosampler at 25 °C,stable
same,affinity for sigma-2 receptors,sigma-2 receptors,high affinity
same,cocaine induced place conditioning behaviors,[2],significantly attenuate
same,expression of cocaine induced behavioral sensitization,[2],significantly attenuate
same,affinity for sigma-1 receptors,sigma-1 receptors,high affinity
same,AUC(0-inf),[3],802 ng·h/mL
same,Cmax,[3],1300 ± 200 ng/mL
same,MRT,[3],1.5 h
same,Vd,[3],9.6 ± 1.4 L/kg
same,clearance,[3],103 mL/min/kg
same,half-life,"[3]; Elimination half-life (t1/2), rats, single intravenous dose of 5 mg/kg, n = 6, mean ± SD",1.1 ± 0.4 h
same,stock solution stability,[4]; one week at −20 °C,stable
same,time stock solution is stable,[4]; room temperature,at least 6 h
COC(=O)[C@H]1[C@@H](OC(=O)c2ccccc2)C[C@@H]2CC[C@H]1N2C [cocaine],affinity for sigma receptors,sigma receptors,about 2 µm
